Compound activity (PubChem BioAssay)
MEKK3 PB1 HTS: MEKK3-MEK5 PB1 interaction, increase or decrease | binding response (% of control), % at 10 µM | actives 1.4% (n = 290,000) | bead-based flow cytometry, Alexa488-MEK5 binding to MEKK3; actives lie on both sides; 0 = blocked by unlabeled MEK5, 100 = vehicle | AID 1529 | Q99759;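 active means binding response more than 3 SD above or below the average of its plate-row segment, actives on both sides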;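 further: Alexa488 bead fluorescence after subtracting the streptavidin-only scavenger bead signal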
Efflux pump inh: inhibitors of Candida antifungal efflux pumps expressed in yeast | S. cerevisiae Candida pump triplex, Nile Red efflux | inhibition, % at 10 µM | actives 0.44% (n = 330,000);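 active means plate passing quality check with inhibition over a set limit, or well fluorescence over plate mean plus 4 SD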;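 further: Nile Red retained in pooled yeast measured as flow cytometry median fluorescence; 0% = buffer negative control and 100% = Enniatin B positive control; higher means more Nile Red kept so more efflux inhibition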
MEKK2 WT-MEK5: raises or lowers MEK5 binding to wildtype human MEKK2 PB1 domain; Q9Y2U5; bead flow cytometry, Alexa488-MEK5 binding to MEKK2 WT; actives lie on both sides; binding response (% of control), % at 10 µM; actives 1.1% (n = 290,000); AID 1531; in the data active means binding response below about 67% or above about 130%
MEKK2mut PB1 HTS: signal of MEK5 binding to mutant human MEKK2 PB1 domain; bead flow cytometry, Alexa488-MEK5 binding to MEKK2 mutant; percent response, % at 10 µM; actives 0.35% (n = 290,000); in the data active means percent response above about 24%, passing the limit was not always enough
ABCG2 block: inhibitors of human ABCG2 transporter, ABCB1 counter-screen; Q9UNQ0; IgMXP3 cells, JC-1 efflux, flow cytometry; inhibition, % at 6.6 µM; actives 0.1% (n = 190,000); AID 1325;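 active means inhibition above 80%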;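 further: 0% = DMSO and 100% = nicardipine control wells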
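System: two drug-resistant human cell lines, ABCG2 and ABCB1; controls: nicardipine high and DMSO low controls; times: 10 min exposure at 25 °C with rotation, no wash; detection: flow cytometry of retained JC-1 fluorescence; read-out basis: percent efflux inhibition, scaled nicardipine 100% to DMSO 0%; doses: one concentration, 6.6 µM final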
ABCB1 inh: human ABCB1 inhibition, ABCG2 as counter-screen | inhibition, % at 6.6 µM | P08183 | CCRF-Adr cells, JC-1 efflux, flow cytometry | actives 0.067% (n = 190,000); in the data active means inhibition above about 40%;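 further: 0% = vehicle and 100% = reference inhibitor; higher value means more JC-1 retained so stronger ABCB1 efflux block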
MEKK2wt confirm: raises or lowers MEK5 binding to wildtype human MEKK2, retest; shares compounds with MEKK3 PB1 HTS; bead flow cytometry, Alexa488-MEK5 binding to MEKK2 WT; actives lie on both sides; binding response (% of control), % at 10 µM; actives 2.4% (n = 5,900); in the data active means binding response below about 16% or above about 210%; inactive means in between
MEKK2mut confirm: signal of MEK5 binding to mutant human MEKK2, retest. shares compounds with MEKK3 PB1 HTS. bead flow cytometry, Alexa488-MEK5 binding to MEKK2 mutant. percent response, % at 10 µM. actives 2% (n = 5,900); in the data active means percent response mostly above about 71%, no sharp cut-off; inactive means mostly below about 38%;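 further: higher means compound restores mutant binding toward wildtype level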
MEKK3 confirm: MEKK3-MEK5 PB1 inhibition, single concentration confirmation; shares compounds with MEKK3 PB1 HTS; bead flow cytometry, Alexa488-MEK5 binding to MEKK3; active compounds read low; actives 1.8% (n = 5,900); AID 1894; binding response (% of control), % at 10 µM;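 active means binding response below 72% of control, or above a set upper limit, though filed actives all read lower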;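 further: 100% = DMSO only wells and 0% = binding blocked by excess unlabeled MEK5; lower values mean stronger disruption of MEK5 binding to MEKK3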
* = called active by the depositor; [ ] = dose if it differs, or a comment. Most compounds without a hit are left out; they make up all but 2.5% or so of the library.

How did CCN(CC)c1ccc(/C=N/NC(=O)CN2CCCc3ccccc32)cc1 do in these assays?
MEKK3 PB1 HTS: 139*; Efflux pump inh: 0; MEKK2 WT-MEK5: 101; MEKK2mut PB1 HTS: -1; ABCG2 block: 4; ABCB1 inh: 0; MEKK2wt confirm: 96; MEKK2mut confirm: -6; MEKK3 confirm: 100

Results for CSc1nnc2ccc(-c3ccccn3)nn12 ?
MEKK3 PB1 HTS: 64*[inhibitor]; Efflux pump inh: 0; MEKK2 WT-MEK5: 76; MEKK2mut PB1 HTS: -19; ABCG2 block: 2; ABCB1 inh: 0; MEKK2wt confirm: 101; MEKK2mut confirm: 0; MEKK3 confirm: 101

Results for O=C(NC1CCCCC1)NC1CCN(CC(=O)N2CCOCC2)CC1 ?
MEKK3 PB1 HTS: 2.0*[inhibitor]; Efflux pump inh: 0; MEKK2 WT-MEK5: 2.0*[inhibitor]; MEKK2mut PB1 HTS: -15; ABCG2 block: 0; ABCB1 inh: -1; MEKK2wt confirm: 101; MEKK2mut confirm: -1; MEKK3 confirm: 103

What do the screens show for `C=CCc1cccc2cc(C(=O)Nc3ccc(CC(=O)O)cc3)c(=O)oc12`?
MEKK3 PB1 HTS: 139*; Efflux pump inh: 1; MEKK2 WT-MEK5: 101; MEKK2mut PB1 HTS: 1; ABCG2 block: 6; ABCB1 inh: 1; MEKK2wt confirm: 98; MEKK2mut confirm: -1; MEKK3 confirm: 102

How did COc1nc(NCCO)nc(Nc2ccccc2F)n1 do in these assays?
MEKK3 PB1 HTS: 105; Efflux pump inh: 0; MEKK2 WT-MEK5: 107; MEKK2mut PB1 HTS: 8; ABCG2 block: 6; ABCB1 inh: 1

Results for COc1ccccc1NC(=O)CCN1C(=O)C2C3CCC(C3)C2C1=O (centres undefined) ?
MEKK3 PB1 HTS: 94; Efflux pump inh: 0; MEKK2 WT-MEK5: 101; MEKK2mut PB1 HTS: 3

What do the screens show for `O=c1[nH]c2ccccc2n2cnnc12`?
MEKK3 PB1 HTS: 147*; Efflux pump inh: 0; MEKK2 WT-MEK5: 126; MEKK2mut PB1 HTS: 6; ABCG2 block: 1; ABCB1 inh: 1; MEKK2wt confirm: 100; MEKK2mut confirm: 6; MEKK3 confirm: 105

How did CN(C)CCCn1c(SCC(=O)Nc2nc(-c3cccc(Br)c3)cs2)nc2ccccc2c1=O do in these assays?
MEKK3 PB1 HTS: 128*; Efflux pump inh: 0; MEKK2 WT-MEK5: 265*; MEKK2mut PB1 HTS: 55*; MEKK2wt confirm: 272*; MEKK2mut confirm: 166*; MEKK3 confirm: 114

How did COC(=O)CNC(=O)c1ccc(F)cc1 do in these assays?
MEKK3 PB1 HTS: 99; Efflux pump inh: 0; MEKK2 WT-MEK5: 102; MEKK2mut PB1 HTS: -2

How did COc1cc(Br)cc(CNc2ccc(F)c([N+](=O)[O-])c2)c1O do in these assays?
MEKK3 PB1 HTS: 102; Efflux pump inh: 0; MEKK2 WT-MEK5: 103; MEKK2mut PB1 HTS: 1; ABCG2 block: 21; ABCB1 inh: 4

How did COc1ccc(OCCOC(=O)CN2C(=O)NC3(CCCC3)C2=O)cc1 do in these assays?
Efflux pump inh: 0

Results for O=C(c1ccco1)N1CCN(Cc2nnnn2C2CCCCC2)CC1 ?
MEKK3 PB1 HTS: 102; Efflux pump inh: 0; MEKK2 WT-MEK5: 100; MEKK2mut PB1 HTS: 5

What do the screens show for `Clc1ccc(OCCCNCc2ccccc2)c2ccccc12`?
MEKK3 PB1 HTS: 117; Efflux pump inh: 0; MEKK2 WT-MEK5: 253*; MEKK2mut PB1 HTS: 28*; MEKK2wt confirm: 161; MEKK2mut confirm: 29; MEKK3 confirm: 102

What do the screens show for `O=C(NCc1ccccn1)Nc1ccc(F)c(Cl)c1`?
MEKK3 PB1 HTS: 108; Efflux pump inh: -3; MEKK2 WT-MEK5: 115; MEKK2mut PB1 HTS: 13

What do the screens show for `CC1CC(C)CN(C(=O)C(C)N2CCN(S(=O)(=O)c3ccc(Br)s3)CC2)C1` (centres undefined)?
Efflux pump inh: 0

What do the screens show for `Cc1ccc(C)c(N2CCN(C(=O)c3ccc(CSc4nc5ccncc5[nH]4)cc3)CC2)c1`?
MEKK3 PB1 HTS: 1.0*[inhibitor]; Efflux pump inh: 0; MEKK2 WT-MEK5: 2.0*[inhibitor]; MEKK2mut PB1 HTS: -13; ABCG2 block: 7; ABCB1 inh: 1; MEKK2wt confirm: 102; MEKK2mut confirm: 4; MEKK3 confirm: 101

What do the screens show for `Cc1ccc(S(=O)(=O)NC(C(=O)N2CCOCCOCCOCC2)c2ccccc2)cc1` (centres undefined)?
MEKK3 PB1 HTS: 104; Efflux pump inh: 0; MEKK2 WT-MEK5: 101; MEKK2mut PB1 HTS: 0; ABCG2 block: 1; ABCB1 inh: 1

How did Cc1ccc(S(=O)(=O)N(CCCO)CC(O)CON=C2c3ccccc3-c3ccccc32)cc1 (centres undefined) do in these assays?
MEKK3 PB1 HTS: 136*; Efflux pump inh: -9; MEKK2 WT-MEK5: 109; MEKK2mut PB1 HTS: 0; ABCG2 block: 0; ABCB1 inh: 1; MEKK2wt confirm: 96; MEKK2mut confirm: -4; MEKK3 confirm: 98

Results for CN1CCN(S(=O)(=O)c2ccc(NC(=O)c3ccc(Br)o3)cc2)CC1 ?
MEKK3 PB1 HTS: 41*[inhibitor]; Efflux pump inh: 0; MEKK2 WT-MEK5: 51; MEKK2mut PB1 HTS: -9; ABCG2 block: 2; ABCB1 inh: 0; MEKK2wt confirm: 111; MEKK2mut confirm: 10; MEKK3 confirm: 110

How did COc1ccc(Cc2nnc(Nc3ccc(Cl)cc3)[nH]c2=O)cc1 do in these assays?
MEKK3 PB1 HTS: 102; Efflux pump inh: 0; MEKK2 WT-MEK5: 95; MEKK2mut PB1 HTS: -1
